Results on 25 molecules are retold here after ChEMBL document CHEMBL1125185, “Nonpeptide angiotensin II receptor antagonists: the discovery of a series of N-(biphenylylmethyl)imidazoles as potent, orally active antihypertensives” (J Med Chem, 1991).

Structures are written as SMILES. Calls of active or inactive are those of the source. The rule behind the calls is not given here.

Data set [1] relates to Rattus norvegicus. The data set is described as follows: Blood pressure lowering activity in renal hypertensive rats after intravenous administration; no drop in blood pressure or a statistically insignificant drop in blood pressure was observed (in vivo). Format: functional. The method in brief: (§1)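 Male Sprague-Dawley CD rats had the left renal artery ligated under hexobarbital (100 mg/kg ip). Six days later the jugular vein and carotid artery were cannulated under hexobarbital (90 mg/kg ip). Compound was given intravenously to the conscious hypertensive rats while mean arterial pressure was recorded.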

The nature of data set [2]: Ionization constant for the compound. Format: physicochemical, Rattus norvegicus.
The subject of data set [3] is Rattus norvegicus. The data set is described as follows: These values indicate drop in blood pressure activity in renal hypertensive rats after peroral administration; NA=not active indicates fail to cause drop in blood pressure even at 30 mg/Kg (in vivo). Format: functional, organism-based.
The subject of data set [4] is Rattus norvegicus. The data set is described as follows: Effective dose that lowers the blood pressure 30 mmHg after intravenous administration. The class given is functional. A digest of the protocol:
(§2)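 Renal artery-ligated conscious rats (4-6 per dose) received compound iv or po. ED30 is the dose lowering blood pressure by 30 mmHg. It was calculated by linear regression of mean maximal decreases, using at least three doses from the linear part of the dose-response curve.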

In data set [5] the test system is Rattus norvegicus. The data set is described as follows: Effective dose that lowers the blood pressure 30 mmHg after peroral administration. The class given is functional. The following applies: po. A digest of the protocol: as §2
In another data set the target is T1, Angiotensin II receptor (Rattus norvegicus, UniProt P29089+P25095+P35351).
T1 sequence (P29089 whole entry): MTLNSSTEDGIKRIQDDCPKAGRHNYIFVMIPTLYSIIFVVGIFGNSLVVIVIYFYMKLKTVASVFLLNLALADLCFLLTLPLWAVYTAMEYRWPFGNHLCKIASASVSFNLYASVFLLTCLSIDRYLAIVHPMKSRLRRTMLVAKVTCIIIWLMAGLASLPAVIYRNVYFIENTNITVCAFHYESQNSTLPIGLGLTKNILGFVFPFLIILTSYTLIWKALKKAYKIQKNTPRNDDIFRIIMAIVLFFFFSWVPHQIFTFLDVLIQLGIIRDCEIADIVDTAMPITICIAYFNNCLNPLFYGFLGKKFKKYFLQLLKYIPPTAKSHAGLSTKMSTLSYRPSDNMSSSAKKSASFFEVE
T1 sequence (P25095 whole entry): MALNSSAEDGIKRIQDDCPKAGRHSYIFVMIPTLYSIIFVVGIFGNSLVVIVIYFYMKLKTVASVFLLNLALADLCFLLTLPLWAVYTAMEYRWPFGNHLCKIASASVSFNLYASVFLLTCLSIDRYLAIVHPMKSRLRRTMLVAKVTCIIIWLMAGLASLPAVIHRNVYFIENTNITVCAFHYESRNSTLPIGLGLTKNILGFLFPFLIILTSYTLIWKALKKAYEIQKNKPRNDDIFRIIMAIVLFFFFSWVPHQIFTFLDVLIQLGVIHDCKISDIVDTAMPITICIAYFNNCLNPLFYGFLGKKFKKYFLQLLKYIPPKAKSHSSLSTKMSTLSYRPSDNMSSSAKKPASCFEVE
T1 sequence (P35351 whole entry): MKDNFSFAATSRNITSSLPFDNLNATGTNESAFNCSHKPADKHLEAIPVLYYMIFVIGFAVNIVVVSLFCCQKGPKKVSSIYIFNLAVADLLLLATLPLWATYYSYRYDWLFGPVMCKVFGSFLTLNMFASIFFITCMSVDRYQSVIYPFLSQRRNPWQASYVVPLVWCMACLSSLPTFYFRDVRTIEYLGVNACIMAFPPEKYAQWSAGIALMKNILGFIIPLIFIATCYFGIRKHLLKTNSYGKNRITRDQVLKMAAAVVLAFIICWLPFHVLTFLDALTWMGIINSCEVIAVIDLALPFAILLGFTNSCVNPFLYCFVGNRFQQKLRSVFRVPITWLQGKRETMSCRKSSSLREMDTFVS
The data set is described as follows: Inhibition of radioligand [3H]angiotensin II binding to angiotensin II receptor of rat adrenal cortical membrane. The method in brief: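 Rat adrenal cortical microsomes came from male Sprague-Dawley CD rats (300-400 g) and were prepared at 4 °C in sucrose/EDTA/Tris pH 7.4. Samples were filtered and counted, in duplicate. Specific binding was defined with 1 µM unlabeled AII. IC50 was taken from the linear portion of the displacement curve.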

Data set [6] concerns Rattus norvegicus. The data set is described as follows: Blood pressure lowering activity in renal hypertensive rats after intravenous administration. Format: functional. The method in brief: as §1
The subject of data set [7] is Rattus norvegicus. The data set is described as follows: Blood pressure lowering activity in renal hypertensive rats after peroral administration; Inactive indicates fail to cause significant drop in blood pressure even at 100 mg/kg (in vivo). Details: dose 100 mg/kg. Format: functional, organism-based. The method in brief:
(§3)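 Conscious male Sprague-Dawley CD rats, six days after left renal artery ligation and with jugular and carotid cannulae, were dosed by oral gavage at 1-100 mg/kg (4-6 rats/dose). Mean arterial pressure was monitored for 3 h.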

For data set [8], the system named is Rattus norvegicus. The data set is described as follows: Blood pressure lowering activity in renal hypertensive rats after peroral administration. The class given is functional. A digest of the protocol:
as §3

Data set [9] has as its system Rattus norvegicus. The data set is described as follows: Blood pressure lowering activity in renal hypertensive rats after peroral administration; Inactive indicates fail to cause significant drop in blood pressure even at 100 mg/kg. The class given is functional, organism-based. More on the design: dose 100 mg/kg. A digest of the protocol: as §3
Data set [10] concerns Rattus norvegicus. The data set is described as follows: Blood pressure lowering activity in renal hypertensive rats after intravenous administration; NA=not active indicates fail to cause drop in blood pressure even at 100 mg/Kg (in vivo). The class given is functional, organism-based. The method in brief: as §1
In data set [11] the test system is Rattus norvegicus. The data set is described as follows: Blood pressure lowering activity in renal hypertensive rats after peroral administration; NA=not active indicates fail to cause drop in blood pressure even at 100 mg/Kg (in vivo). Format: functional, organism-based. The method in brief: as §3
The test system of data set [12] is Rattus norvegicus. The data set is described as follows: Blood pressure lowering activity in renal hypertensive rats after peroral administration; no drop in blood pressure or a statistically insignificant drop in blood pressure was observed (in vivo). The class given is functional. The method in brief: as §3

The term pKa denotes the pH at which an ionisable group is half protonated. The low end stands for a stronger acid or weaker base, the high end for a weaker acid or stronger base. In turn, `CCCCc1nc(Cl)c(CO)n1Cc1ccc(-c2ccccc2C(=O)NS(=O)(=O)c2ccccc2)cc1` came in with an Activity in the data set with Rattus norvegicus [1] of over 3 mg/kg. Moreover, in data set [2], the pKa is 8.44. Also, the outcome in the data set with Rattus norvegicus [3] was inactive.
As to `CCCCc1nc(Cl)c(CO)n1Cc1ccc(-c2ccccc2-c2nnn[nH]2)cc1` [LOSARTAN], the ED30 in the data set with Rattus norvegicus [4] was 0.8 mg/kg; with Rattus norvegicus [5] it was 0.59 mg/kg. Further, the pKa in data set [2] stood at 6.
In general, IC50 refers to the point on the concentration scale where inhibition reaches its midpoint. Read a high IC50 as a need for much substance. Molecule `CCCCc1nc(Cl)c(CO)n1Cc1ccc(-c2ccccc2C(=O)NOCc2ccccc2)cc1` had a 50% inhibitory concentration (IC50) at Angiotensin II receptor of 4.9 µM. The molecule further gave an Activity in the data set on Rattus norvegicus [6] of 10 mg/kg. This molecule also registered a pKa in data set [2] of 10.8. The result with Rattus norvegicus [7] was inactive.
With `CCCCc1nc(Cl)c(CNC(=O)c2cc3c(OCC(O)CNC(C)C)cccc3[nH]2)n1Cc1ccc(-c2ccccc2C(=O)O)cc1` (stereo unspecified), the ED30 with Rattus norvegicus [4] amounted to 1 mg/kg. The same molecule came in with an IC50 on Angiotensin II receptor of 0.38 µM.
Consider `CCCCc1nc(Cl)c(C(=O)O)n1Cc1ccc(-c2ccccc2C(=O)O)cc1`, for which the ED30 in the data set with Rattus norvegicus [4] stood at 0.47 mg/kg. Also, the concentration for half-maximal inhibition (IC50) at Angiotensin II receptor was 0.092 µM. This molecule returned an Activity with Rattus norvegicus [8] of over 10 mg/kg.
As to `CCCCc1nc(Cl)c(CO)n1Cc1ccc(-c2ccccc2C(=O)NOC)cc1`, the outcome in the data set on Rattus norvegicus [9] was inactive. The molecule also registered an Activity in the data set with Rattus norvegicus [6] of 10 mg/kg. Moreover, in data set [2], the pKa worked out at 10.9.
Consider `CCCCc1nc(Cl)c(CO)n1Cc1ccc(-c2ccccc2C(=O)NO)cc1`, for which the half-maximal inhibitory concentration (IC50) on Angiotensin II receptor came to 4.1 µM. In addition, the results for the Activity in the data set with Rattus norvegicus [8] and with Rattus norvegicus [1] were over 30 mg/kg and over 3 mg/kg, respectively. In data set [2], this molecule had a pKa of 10.5.
Regarding `CCCCc1nc(Cl)c(CNC(=O)Nc2cccc3ccccc23)n1Cc1ccc(-c2ccccc2C(=O)O)cc1`, the 50% inhibitory concentration (IC50) at Angiotensin II receptor was found to be 3 µM. The molecule further showed an Activity with Rattus norvegicus [6] of 10 mg/kg. For the same molecule, the result in the data set on Rattus norvegicus [7] was inactive.
In turn, `CCCCc1nc(Cl)c(CO)n1Cc1ccc(-c2ccccc2NC(=O)C(F)(F)F)cc1` had an Activity in the data set on Rattus norvegicus [6] of 10 mg/kg. Also, the pKa in data set [2] came out at 9.5. Moreover, the result with Rattus norvegicus [7] was inactive.
Turning to `CCCCc1nc(Cl)c(CO)n1Cc1ccc(-c2cc(C#N)ccc2-c2nn[nH]n2)cc1`, the half-inhibitory concentration (IC50) on Angiotensin II receptor came out at 0.51 µM. In addition, the Activity in the data set with Rattus norvegicus [8] was over 30 mg/kg; with Rattus norvegicus [1], over 3 mg/kg.
With `CCCCc1nc(Cl)c(CO)n1Cc1ccc(-c2cc(OC)ccc2-c2nn[nH]n2)cc1`, the ED30 in the data set on Rattus norvegicus [4] was found to be 6.03 mg/kg. The Activity in the data set with Rattus norvegicus [8] was over 10 mg/kg.
In turn, `CCCCc1nc(Cl)c(COC)n1Cc1ccc(-c2ccccc2C(=O)NNS(=O)(=O)C(F)(F)F)cc1` had a half-inhibitory concentration (IC50) on Angiotensin II receptor of 0.2 µM. Moreover, the results for the Activity with Rattus norvegicus [8] and in the data set with Rattus norvegicus [1] were over 30 mg/kg and over 3 mg/kg, respectively.
With `CCCCc1nc(Cl)c(CNC(=O)NC)n1Cc1ccc(-c2ccccc2C(=O)O)cc1`, the IC50 on Angiotensin II receptor was 0.24 µM. Further, the Activity in the data set on Rattus norvegicus [6] came out at 10 mg/kg. In addition, in the data set with Rattus norvegicus [7], the result was inactive.
In the case of `CCCCc1nc(Cl)c(CO)n1Cc1ccc(-c2ccc(OC)cc2-c2nn[nH]n2)cc1`, the ED30 with Rattus norvegicus [4] is 1.75 mg/kg. The half-inhibitory concentration (IC50) on Angiotensin II receptor is 0.58 µM. This molecule also had an Activity in the data set on Rattus norvegicus [8] of over 10 mg/kg.
Consider `CC/C=C/c1nc(Cl)c(CO)n1Cc1ccc(-c2ccccc2C(=O)O)cc1`, for which the ED30 in the data set on Rattus norvegicus [4] worked out at 1 mg/kg; in the data set with Rattus norvegicus [5], 3.6 mg/kg.
Consider `CCCCc1nc(Cl)c(C=O)n1Cc1ccc(-c2ccccc2C(=O)O)cc1`, for which the ED30 in the data set on Rattus norvegicus [5] turned out to be 1.7 mg/kg. Moreover, the Activity with Rattus norvegicus [6] was determined as 10 mg/kg.
In turn, `CCCc1nc(C)c(CO)n1Cc1ccc(-c2ccccc2C(=O)O)cc1` gave an ED30 in the data set on Rattus norvegicus [4] of 1.3 mg/kg. At Angiotensin II receptor, this molecule registered an IC50 of 1.8 µM. Moreover, in the data set on Rattus norvegicus [8], the Activity is over 30 mg/kg.
Turning to `CCCCc1nc(Cl)c(CNC(=O)NC(C)c2cccc3ccccc23)n1Cc1ccc(-c2ccccc2C(=O)O)cc1` (stereo unspecified), the IC50 on Angiotensin II receptor stood at 0.7 µM. This molecule registered an Activity in the data set with Rattus norvegicus [6] of over 10 mg/kg. Also, the result in the data set on Rattus norvegicus [7] was inactive.
For `CCCCc1ncc(CO)n1Cc1ccc(-c2ccccc2-c2nn[nH]n2)cc1`, the result with Rattus norvegicus [10] and in the data set on Rattus norvegicus [11] was inactive.
In turn, `CCCCc1nc(Cl)c(C=O)n1Cc1ccc(-c2ccc(-c3nn[nH]n3)cc2)cc1` yielded an IC50 at Angiotensin II receptor of over 10 µM. The results for the Activity in the data set with Rattus norvegicus [8] and with Rattus norvegicus [1] were over 30 mg/kg and over 3 mg/kg, respectively.
The molecule `CCCCc1ncc(CO)n1Cc1ccc(-c2ccccc2C(=O)O)cc1` had an IC50 on Angiotensin II receptor of 0.27 µM. Also, the Activity in the data set with Rattus norvegicus [6] amounted to 10 mg/kg. Also, the result in the data set with Rattus norvegicus [7] was inactive.
With `CCCCc1nc(C(F)(F)F)c(CO)n1Cc1ccc(-c2ccccc2-c2nn[nH]n2)cc1`, in the data set on Rattus norvegicus [4], the ED30 was determined as 0.53 mg/kg. In the data set on Rattus norvegicus [12], this molecule yielded an Activity of over 3 mg/kg.
Regarding `CCCCc1nc(Cl)c(C=O)n1Cc1ccc(-c2ccccc2-c2[nH]nnc2F)cc1`, on Angiotensin II receptor, the half-inhibitory concentration (IC50) came out at 13 µM. In addition, the Activity in the data set with Rattus norvegicus [6] was over 10 mg/kg. Also, in the data set on Rattus norvegicus [7], the result was inactive.
On to `CCCCc1nc([N+](=O)[O-])c(CO)n1Cc1ccc(-c2ccccc2C(=O)O)cc1`, for which the half-maximal inhibitory concentration (IC50) at Angiotensin II receptor stood at 0.26 µM. The Activity in the data set with Rattus norvegicus [6] stood at 10 mg/kg. The outcome in the data set on Rattus norvegicus [7] was inactive.
The molecule `CCCCc1nc(Cl)c(CO)n1Cc1ccc(-c2ccccc2C(=O)O)cc1` yielded an ED30 in the data set on Rattus norvegicus [5] of 11 mg/kg. The molecule further displayed an Activity in the data set with Rattus norvegicus [6] of 3 mg/kg. Further, the pKa in data set [2] turned out to be 5.
